In ChEMBL document CHEMBL1759837, “Studies on chemical modification and biology of a natural product, gambogic acid (III): determination of the essential pharmacophore for biological activity” (Eur J Med Chem, 2011):

Tests used:
Assay type in all cases: functional, cell-based
[1] = system: MCF7; experiment: Antiproliferative activity against human MCF7 cells after 24 hrs by MTT assay; conditions: MCF7, 24 h
Procedure, shortened: (§1)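 Cells grown at 37 °C in humidified 5% CO2 with benzylpenicillin and streptomycin. Compounds came from 0.01 mol/L DMSO stocks and were tested at eight two-fold dilutions in triplicate, with medium-only controls, for 24 h. MTT absorbance was read at 570 nm. Survival = A_treatment/A_control × 100. IC50 is the concentration giving 50% viability inhibition, as the mean of two separate experiments.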

[2] = system: BGC-823; experiment: Antiproliferative activity against human BGC823 cells after 24 hrs by MTT assay; conditions: BGC-823, 24 h; procedure, shortened: as §1
[3] = system: SMMC-7721; experiment: Antiproliferative activity against human SMMC7721 cells after 24 hrs by MTT assay; conditions: SMMC-7721, 24 h; procedure, shortened: as §1
[4] = system: HepG2; experiment: Antiproliferative activity against human HepG2 cells after 24 hrs by MTT assay; conditions: HepG2, 24 h
Procedure, shortened: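 Tetrazolium MTT viability test; cells exposed to compound 24 h, absorbance read at 570 nm. Survival ratio = A treated / A control × 100%; IC50 is the concentration giving 50% loss of viability. Eight concentrations in two-fold dilutions, triplicate wells, mean of two separate experiments. Compounds dissolved in DMSO (0.01 mol/L stock); control wells received medium only.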

Structure (SMILES) | IC50 [1] | IC50 [2] | IC50 [3] | IC50 [4]
CC(C)=CCC12OC(C)(C)C3CC(C=C4C(=O)c5cc(O)ccc5OC431)C2=O (stereo not drawn) | 20.6 µM | 32.5 µM | 20 µM | 12.3 µM
CC(C)=CCC12OC(C)(C)C3CC(C=C4C(=O)c5ccccc5OC431)C2=O (stereo not drawn) | 13.9 µM | 20.3 µM | 10.5 µM | 6.77 µM
